Measured values reported in ChEMBL document CHEMBL3259717, “Synthetic calanolides with bactericidal activity against replicating and nonreplicating Mycobacterium tuberculosis” (J Med Chem, 2014).
Converted amounts (≈) assume the structure as drawn.

Experiments:
[1] = Cytotoxicity against human HepG2 cells assessed as decrease in ATP signal after 2 days by CellTiter-Glo assay; type: cell-based; settings: read-out: LD50
How it was run: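 HepG2 in DMEM with 10% FBS, pyruvate, glutamine, HEPES and nonessential amino acids, seeded 3000 cells/well in 384-well plates. Compound for 2 days at 1% final DMSO. ATP read by CellTiter-Glo luminescence. LD50 = 50% drop in ATP signal vs DMSO. SI = LD50/MIC90 against replicating Mtb.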

[2] = system: Mycobacterium tuberculosis; test: Antibacterial activity against replicating form of Mycobacterium tuberculosis MC2 6220 assessed as growth inhibition after 7 days by high-throughput screening assay; type: functional; settings: MC2 6220, 168 h
How it was run: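 Attenuated Mtb mc26220 ΔpanCDΔlysA in 7H9 with glycerol, tyloxapol, OADC, casein amino acids, 240 μg/mL L-lysine, 24 μg/mL pantothenate. Mid-log cells diluted to OD580 0.01 in 384-well plates, compound in DMSO, 7 days at 37 °C, 20% O2, 5% CO2. OD580 read; MIC90 = 90% growth inhibition vs DMSO.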

[3] = system: Mycobacterium tuberculosis; test: Antibacterial activity against non-replicating form of Mycobacterium tuberculosis MC2 6220 assessed as growth inhibition after 3 days by high-throughput screening assay; type: functional; settings: MC2 6220, 72 h
How it was run: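 Log-phase mc26220 washed in PBS/tyloxapol, resuspended in Sauton's-based NR medium (butyrate, 0.5 mM NaNO2, pH 5.0) at OD580 0.1. Compound exposure 3 days at 37 °C, 1% O2, 5% CO2. Then R medium added (5-fold dilution), 7 days outgrowth at 20% O2. OD580 read; MIC90 = 90% inhibition vs DMSO.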

Compound | CC50 at 48 h [1] | MIC90 [2] | MIC90 [3]
CCCc1cc(=O)oc2cc(OC3CCCC3)c3c(c12)OC(C)(C)C=C3 | > 23 mg/L | > 23 mg/L | > 23 mg/L
CCCc1cc(=O)oc2c3c(cc(OCCN4CCOCC4)c12)O[C@H]([N+](=O)[O-])[C@H]3C (racemic) | > 21 mg/L | > 21 mg/L | > 21 mg/L
CCCc1cc(=O)oc2cc(C#Cc3ccc(F)cc3)c3c(c12)OC(C)(C)C=C3 | > 19 mg/L | > 19 mg/L | > 19 mg/L
CCCc1cc(=O)oc2cc(OC)c3c(c12)OC(C)(C)C=C3 | – | > 15 mg/L | > 15 mg/L
CCCc1cc(=O)oc2cc(C#Cc3ccc(C)cc3)c3c(c12)OC(C)(C)C=C3 | > 19 mg/L | > 19 mg/L | > 19 mg/L
CCCc1cc(=O)oc2cc(N3CCN(C(=O)Nc4ccc(F)cc4)CC3)c3c(c12)OC(C)(C)C=C3 | > 25 mg/L | > 25 mg/L | > 25 mg/L
CCCc1cc(=O)oc2cc(OC3CCCCC3)c3c(c12)OC(C)(C)C=C3 | > 18 mg/L | > 18 mg/L | > 18 mg/L
CCCc1cc(=O)oc2cc(OC(=O)/C=C/c3ccccc3)c3c(c12)OC(C)(C)C=C3 | – | > 21 mg/L | > 21 mg/L
CCCc1cc(=O)oc2c(C(=O)CC)c(N(C)C)c3c(c12)OC(C)(C)C=C3 | – | > 18 mg/L | > 18 mg/L
CCCc1cc(=O)oc2c(C(=O)CC)c(N3CCN(c4ccc(OC)cc4)CC3)c3c(c12)OC(C)(C)C=C3 | – | > 26 mg/L | > 26 mg/L
CCCc1cc(=O)oc2cc(OCCCO)c3c(c12)OC(C)(C)C=C3 | – | > 17 mg/L | > 17 mg/L
CCCc1cc(=O)oc2c1c(-c1ccc(F)cc1)cc1oc([N+](=O)[O-])cc12 | – | 0.7 mg/L (≈ 1.91 µM) | 18 mg/L (≈ 49 µM)
CCCc1cc(=O)oc2cc(OCC3CC3)c3c(c12)OC(C)(C)C=C3 | – | > 17 mg/L | > 17 mg/L
CCCc1cc(=O)oc2cc(NC(=O)Nc3ccc(F)cc3)c3c(c12)OC(C)(C)C=C3 | – | > 21 mg/L | > 21 mg/L
CCCc1cc(=O)oc2cc(OCC(=O)NCCc3ccccc3)c3c(c12)OC(C)(C)C=C3 | – | > 22 mg/L | > 22 mg/L
CCCc1cc(=O)oc2cc(N3CCSCC3)c3c(c12)OC(C)(C)C=C3 | – | > 19 mg/L | > 19 mg/L
CCCc1cc(=O)oc2cc(NC(C)=O)c3c(c12)OC(C)(C)C=C3 | – | > 16 mg/L | > 16 mg/L
CCCc1cc(=O)oc2cc(N3CCN(C(=O)Nc4ccc(C(C)C)cc4)CC3)c3c(c12)OC(C)(C)C=C3 | > 26 mg/L | > 26 mg/L | > 26 mg/L
CCCc1cc(=O)oc2cc(N3CCN(C(=O)Nc4ccc(C#N)cc4)CC3)c3c(c12)OC(C)(C)C=C3 | > 25 mg/L | > 25 mg/L | > 25 mg/L
CCCc1cc(=O)oc2cc(N3CCN(C(=O)Nc4ccccc4Oc4ccccc4)CC3)c3c(c12)OC(C)(C)C=C3 | > 28 mg/L | > 28 mg/L | > 28 mg/L
CCCc1cc(=O)oc2c(C(=O)CC)c(N3CCSCC3)c3c(c12)OC(C)(C)C=C3 | – | > 21 mg/L | > 21 mg/L
CCCc1cc(=O)oc2cc(OC(=O)c3ccccc3)c3c(c12)OC(C)(C)C=C3 | – | > 20 mg/L | > 20 mg/L
CCCc1cc(=O)oc2cc(NC(=O)c3cnccn3)c3c(c12)OC(C)(C)C=C3 | – | > 20 mg/L | > 20 mg/L
CCCc1cc(=O)oc2cc(C#CCOc3ccc(F)cc3)c3c(c12)OC(C)(C)C=C3 | > 21 mg/L | > 21 mg/L | > 21 mg/L
CCCc1cc(=O)oc2c3c(c4cc([N+](=O)[O-])oc4c12)OC(C)CC3=O (stereo not given) | – | > 50 mg/L | 6 mg/L (≈ 16.8 µM)
CCCc1cc(=O)oc2cc(N3CCN(C(=O)Nc4ccc(OC(F)(F)F)cc4)CC3)c3c(c12)OC(C)(C)C=C3 | > 28 mg/L | > 28 mg/L | > 28 mg/L
Cc1cc(=O)oc2cc(NC(=O)c3ccc([N+](=O)[O-])o3)c3c(c12)OC(C)(C)C=C3 | – | > 20 mg/L | > 20 mg/L

Compound | CC50 at 48 h [1] | MIC90 [2] | MIC90 [3]
CCCc1cc(=O)oc2cc(NC(=O)c3ccccc3)c3c(c12)OC(C)(C)C=C3 | – | > 19 mg/L | > 19 mg/L
CCCc1cc(=O)oc2cc(OC3CCN(C(=O)NCc4ccccc4)CC3)c3c(c12)OC(C)(C)C=C3 | > 25 mg/L | > 25 mg/L | > 25 mg/L
CCCc1cc(=O)oc2c1c(O)cc1oc([N+](=O)[O-])cc12 | – | > 14 mg/L | > 14 mg/L
CCCc1cc(=O)oc2c3c(c4c(c12)OC(C)(C)C=C4)OC(OC(C)=O)C3=O (stereo not given) | – | > 100 mg/L | 6 mg/L (≈ 15.6 µM)
CC1(C)C=Cc2c(c3c(-c4ccccc4)cc(=O)oc3c3cc([N+](=O)[O-])oc23)O1 | – | 2 mg/L (≈ 5.14 µM) | 19 mg/L (≈ 48.8 µM)
CCCc1cc(=O)oc2cc(NCc3ccccc3)c3c(c12)OC(C)(C)C=C3 | – | 19 mg/L (≈ 50.6 µM) | > 19 mg/L
CCCc1c(F)c(=O)oc2c1c1c(c3oc([N+](=O)[O-])cc32)C=CC(C)(C)O1 | – | 19 mg/L (≈ 50.9 µM) | 19 mg/L (≈ 50.9 µM)
CCCc1cc(=O)oc2cc(OC3CCN(C(=O)Nc4ccc(F)cc4)CC3)c3c(c12)OC(C)(C)C=C3 | – | > 24 mg/L | > 24 mg/L
CC1(C)C=Cc2c(c3c4c(c(=O)oc3c3cc([N+](=O)[O-])oc23)CCCC4)O1 | – | < 0.2 mg/L | 2 mg/L (≈ 5.44 µM)
CCCc1cc(=O)oc2cc(OCCc3cccs3)c3c(c12)OC(C)(C)C=C3 | – | > 20 mg/L | > 20 mg/L
CCCc1cc(=O)oc2c1c1c(c3occc32)C=CC(C)(C)O1 | – | > 100 mg/L | > 100 mg/L
CCCc1cc(=O)oc2c(C(=O)CC)c(N3CCN(c4ccccn4)CC3)c3c(c12)OC(C)(C)C=C3 | – | > 24 mg/L | > 24 mg/L
CCCc1cc(=O)oc2c(C(=O)CC)c(N3CCN(c4ccncc4)CC3)c3c(c12)OC(C)(C)C=C3 | – | > 24 mg/L | > 24 mg/L
CCCc1cc(=O)oc2cc(NCc3cccc(F)c3)c3c(c12)OC(C)(C)C=C3 | – | > 20 mg/L | > 20 mg/L
CCCc1cc(=O)oc2c1c(OCCN1CCOCC1)cc1oc([N+](=O)[O-])c(CO)c12 | – | 100 mg/L (≈ 231 µM) | 100 mg/L (≈ 231 µM)
CCCc1cc(=O)oc2cc(Nc3ccccc3)c3c(c12)OC(C)(C)C=C3 | – | > 18 mg/L | > 18 mg/L
CCCc1cc(=O)oc2c(C(=O)CC)c(N3CCOCC3)c3c(c12)OC(C)(C)C=C3 | – | > 21 mg/L | > 21 mg/L
CCCc1cc(=O)oc2cc(NCc3ccc(F)cc3)c3c(c12)OC(C)(C)C=C3 | – | > 20 mg/L | > 20 mg/L
Cc1c(Cc2ccccc2)c(=O)oc2c1c1c(c3oc([N+](=O)[O-])cc32)C=CC(C)(C)O1 | – | 2 mg/L (≈ 4.79 µM) | > 21 mg/L
CCCc1cc(=O)oc2cc(OC(C)=O)c3c(c12)OC(C)(C)C=C3 | – | > 16 mg/L | > 16 mg/L
CCCc1cc(=O)oc2cc(OCc3ccccc3)c3c(c12)OC(C)(C)C=C3 | – | > 19 mg/L | > 19 mg/L
CCCc1cc(=O)oc2c3c(c4c(c12)OC(C)(C)C=C4)OC(O)C3=O (stereo not given) | – | > 17 mg/L | 17 mg/L (≈ 49.7 µM)
CCCc1cc(=O)oc2cc(NC(=O)Nc3cccc4ccccc34)c3c(c12)OC(C)(C)C=C3 | – | > 23 mg/L | > 23 mg/L
CCCC1CC(=O)Oc2c1c1c(c3oc([N+](=O)[O-])cc23)C=CC(C)(C)O1 (stereo not given) | – | > 18 mg/L | > 18 mg/L
CCCc1cc(=O)oc2cc(N3CCC(O)CC3)c3c(c12)OC(C)(C)C=C3 | – | > 18 mg/L | > 18 mg/L
CCCc1cc(=O)oc2c3c(c4c(c12)OC(C)(C)C=C4)OC(C)(OC(C)=O)C3=O (stereo not given) | – | > 20 mg/L | > 20 mg/L
CCCc1cc(=O)oc2c(C(=O)CC)c(N3CCN(Cc4ccc(F)cc4)CC3)c3c(c12)OC(C)(C)C=C3 | – | > 26 mg/L | 26 mg/L (≈ 50.1 µM)
